Measured values from ChEMBL document CHEMBL5108057, “Development of MAO-A and 5-HT2AR Dual Inhibitors with Improved Antidepressant Activity” (J Med Chem, 2022).
Active and inactive are the calls of the source. No cut-off for these calls is given here.

Tests used:
Mus musculus [1] = assay: Antidepressant activity in reserpine-induced mouse assessed as downregulation of 5-HT2AR expression at 10 to 20 mg/kg pretreated with reserpine for 3 days followed by compound addition on day 4 to 10 by Western blot analysis; type: functional, organism-based; conditions: dose 10-20 mg/kg, time 6.0 day
Procedure, shortened: (§1)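 Whole-brain protein was quantified by BCA and diluted to 3 mg/mL, then run on 4−20% SDS-PAGE and blotted. Primary antibody at 4 °C overnight, secondary 1 h at room temperature. 5-HT1AR and 5-HT2AR levels are relative; mean ± SD, n = 3.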

Danio rerio [2] = species: Danio rerio; assay: Antidepressant activity in reserpine-induced zebrafish AB depression model assessed as decrease in immobility time at 0.1 to 1 uM pretreated for 40 mins with reserpine followed by compound addition and measured for 7 days by open field test; type: functional, organism-based; conditions: dose 0.1-1 µM, time 7.0 day
Procedure, shortened: (§2)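 Zebrafish were exposed to 10 mg/L reserpine for 40 min. Compound (0.1, 0.5, 1 μM) or fluoxetine (1 μM) was given 24 h later for 7 days. Fish kept at 28.5 °C on a 14 h light/10 h dark cycle. Open-field and novel tank tests were video-tracked for distance, velocity, immobility and time in the top. Mean ± SD, n = 6.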

Mus musculus [3] = assay: Antidepressant activity in reserpine-induced mouse assessed as increase in 5-HT1AR expression at 10 to 20 mg/kg pretreated with reserpine for 3 days followed by compound addition on day 4 to 10 by Western blot analysis; type: functional, organism-based; conditions: dose 10-20 mg/kg, time 6.0 day; procedure, shortened: as §1
Danio rerio [4] = species: Danio rerio; assay: Antidepressant activity in reserpine-induced zebrafish AB depression model assessed as increase in exploratory ability at 0.1 to 1 uM pretreated for 40 mins with reserpine followed by compound addition and measured for 7 days by novel tank test; type: functional, organism-based; conditions: dose 0.1-1 µM, time 7.0 day; procedure, shortened: as §2
Mus musculus [5] = assay: Antidepressant activity in reserpine-induced ICR mouse model assessed as reduction in immobility time at 10 to 20 mg/kg pretreated with reserpine for 3 days followed by compound addition on day 4 to 10 by forced swimming test; type: functional, organism-based; conditions: dose 10-20 mg/kg, time 6.0 day
Procedure, shortened: (§3)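 Body weight was recorded daily. OFT: 5 min session scoring distance, speed, rearing and dejection. FST and TST: 6 min, with immobility scored over the last 4 min. Mean ± SD, n = 6; one-way ANOVA and t-test.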

PC-12 = assay: Neurocytoprotective activity against CORT-induced damage in rat PC-12 cells at 0.5 to 4 uM measured after 24 hrs by MTT assay; type: functional, cell-based; conditions: dose 0.5-4 µM
Procedure, shortened: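 PC12 cells seeded at 5 × 10^4 cells/mL for 24 h. Medium was then replaced with compound (0.5–4.0 μM) plus 500 μM CORT (DMSO <1%) for 24 h. Viability was measured by MTT relative to the CORT model group.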

[6] = Bioavailability in Sprague-Dawley rat at 2 mg/kg, iv measured upto 1440 mins by LC-MS/MS analysis; type: ADME, organism-based; conditions: in vivo
[7] = Tmax in Sprague-Dawley rat at 10 mg/kg, IG measured upto 1440 mins by LC-MS/MS analysis; type: ADME, organism-based; conditions: in vivo, po
[8] = Cytotoxicity against human L02 cells assessed as reduction in cell growth measured after 48 hrs by MTT assay; type: toxicity, cell-based
Procedure, shortened: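 MTT assay: PC12, SH-SY5Y or L02 cells at 5.0 × 10^3 per well were grown for 24 h, treated with compound dilutions from 10 mM DMSO stocks, and cultured 48 h. MTT was then added for 4 h at 37 °C, formazan dissolved in DMSO, and absorbance read at 570 nm. Viability is relative to blank control; IC50 from three repeats. Media contained 10% FBS.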

Danio rerio [9] = species: Danio rerio; assay: Antidepressant activity in reserpine-induced zebrafish AB depression model assessed as improved locomotion at 0.1 to 1 uM pretreated for 40 mins with reserpine followed by compound addition and measured for 7 days by novel tank test; type: functional, organism-based; conditions: dose 0.1-1 µM, time 7.0 day; procedure, shortened: as §2
[10] = Half life in Sprague-Dawley rat at 10 mg/kg, IG measured upto 1440 mins by LC-MS/MS analysis; type: ADME, organism-based; conditions: in vivo, po
[11] = Cmax in Sprague-Dawley rat at 10 mg/kg, IG measured upto 1440 mins by LC-MS/MS analysis; type: ADME, organism-based; design: time < 1440 min, dose 10 mg/kg, route ig; conditions: in vivo, po
Homo sapiens = species: Homo sapiens; assay: Selectivity index, ratio of IC50 for inhibition of MAO-B (unknown origin) to IC50 for inhibition of MAO-A (unknown origin)
Procedure, shortened: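 Amplex Red coupled assay. Test sample was preincubated with MAO-A or MAO-B at 37 °C for 15 min. p-Tyramine substrate working solution was added, with HRP converting the H2O2 formed to resorufin, for a further 15 min at 37 °C. Fluorescence read at Ex 545/Em 590 nm. […] SI = MAO-B IC50 / MAO-A IC50.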

Mus musculus [12] = assay: Antidepressant activity in chronic unpredictable mild stress ICR mouse model assessed as decrease in immobility time at 10 to 20 mg/kg measured after 2 weeks by forced swimming test; type: functional, organism-based; conditions: dose 10-20 mg/kg
Procedure, shortened: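 ICR mice received CUMS for 4 weeks: 11 stressors given randomly twice daily, 42 days in total. OFT: 5 min session scoring distance, speed, rearing and dejection. FST/TST: 6 min, with immobility scored over the last 4 min. Sucrose preference test was also run. Mean ± SD, n = 6.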

[13] = AUC(0 to 24 hrs) in Sprague-Dawley rat at 10 mg/kg, IG measured upto 1440 mins by LC-MS/MS analysis; type: ADME, organism-based; design: time < 1440 min, dose 10 mg/kg, route ig; conditions: in vivo, po
Mus musculus [14] = assay: Antidepressant activity in reserpine-induced ICR mouse model assessed as increase in total distance traveled at 10 to 20 mg/kg pretreated with reserpine for 3 days followed by compound addition for 1 week by open field test; type: functional, organism-based; conditions: dose 10-20 mg/kg, time 1.0 weeks; procedure, shortened: as §3
[15] = MRT infinity in Sprague-Dawley rat at 10 mg/kg, IG measured upto 1440 mins by LC-MS/MS analysis; type: ADME, organism-based; conditions: in vivo, po
Hippocampus = assay: Antidepressant activity in mouse hippocampal tissue assessed as reduction in neuronal cell damage at 10 to 20 mg/kg by H and E staining based assay; type: functional, organism-based; conditions: dose 10-20 mg/kg
Procedure, shortened: (§4)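 Mice given compound at 10 or 20 mg/kg, with fluoxetine 20 mg/kg as comparator. Paraffin tissue sections of 4 μm were cut. Staining: hematoxylin 5 min, 75% HCl-ethanol differentiation 30 s, eosin 2 min. Organs (liver, kidney, lung, heart, spleen) examined at ×400; hippocampus (CA1, CA3, DG) at ×200.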

[16] = Clearance in Sprague-Dawley rat at 2 mg/kg, iv measured upto 1440 mins by LC-MS/MS analysis; type: ADME, organism-based; conditions: in vivo
Danio rerio [17] = species: Danio rerio; assay: Antidepressant activity in reserpine-induced zebrafish AB depression model assessed as fast travel at 0.1 to 1 uM pretreated for 40 mins with reserpine followed by compound addition and measured for 7 days by open field test; type: functional, organism-based; conditions: dose 0.1-1 µM, time 7.0 day; procedure, shortened: as §2
Mus musculus [18] = assay: Antidepressant activity in reserpine-induced ICR mouse model assessed as decrease in number of dejection at 10 to 20 mg/kg pretreated with reserpine for 3 days followed by compound addition on day 4 to 10 by open field test; type: functional, organism-based; conditions: dose 10-20 mg/kg, time 6.0 day; procedure, shortened: as §3
Mus musculus [19] = assay: Antidepressant activity in reserpine-induced ICR mouse model assessed as increase the number of rearing at 10 to 20 mg/kg pretreated with reserpine for 3 days followed by compound addition on day 4 to 10 by open field test; type: functional, organism-based; conditions: dose 10-20 mg/kg, time 6.0 day; procedure, shortened: as §3
[20] = Toxicity in mouse assessed as toxic effect on lung at 10 to 20 mg/kg by H and E staining based assay; type: organism-based; conditions: in vivo, dose 10-20 mg/kg; procedure, shortened: as §4

In the case of `O=C1c2ccccc2-c2nccc3cc(OCCCCCN4CCN(c5ccccc5F)CC4)cc1c23`, the Activity (Mus musculus [1]) is reported as “Active”, the Activity (Danio rerio [2]) is reported as “Active” and the Activity (Mus musculus [3]) is reported as “Active”. For the same compound, the Activity (Danio rerio [4]) was “Active”, the Activity (Mus musculus [5]) was “Active” and the Activity (PC-12) was “Active”. The bioavailability [6] was 4.4%, the Tmax [7] was 1.33 h and the IC50 at 48 h [8] was > 100 µM. For the same compound, the Activity (Danio rerio [9]) was “Active”, the half-life [10] was 313 min and the Cmax [11] was 99.7 ng/mL. For the same compound, the Ratio IC50 (Homo sapiens) was 262, the Activity (Mus musculus [12]) was “Active” and the AUC(0-t) at 24 h [13] was 491 ng·h/mL. For the same compound, the Activity (Mus musculus [14]) was “Active”, the MRT inf [15] was 4.94 h and the Activity (Hippocampus) was “Active”. For the same compound, the clearance [16] was 14.5 mL/min/kg, the Activity (Danio rerio [17]) was “Active” and the Activity (Mus musculus [18]) was “Active”. For the same compound, the Activity (Mus musculus [19]) was “Active” and the Activity [20] was “Non-Toxic”.
